This note sets out measurements from BindingDB's records for doi:10.1016/j.bmc.2019.02.023 (Wesleyan University, 2019).

This experiment addresses Beta-lactamase (Enterobacter cloacae, UniProt P05364). Kind of experiment: Irreversible inhibition of Enterobacter cloacae P99 beta-lactamase using cephalothin as substrate by spectrophotometric analysis. The settings on record: read-out: kon (M-1-s-1). In short, it runs like this:
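P99 class C β-lactamase (stock concentration by A280, ε 7.1 x 10⁴ M⁻¹cm⁻¹) incubated with inhibitor in 20 mM MOPS pH 7.5, 0.1% BSA, 25 °C. Aliquots diluted 1:50 into 300 μM cephalothin; initial rates followed at 270 nm over time. Titration: 150 nM enzyme with 0–2.0 μM inhibitor to end-point. Time-course and titration data fitted jointly to Scheme 2, k2 fixed at 100 s⁻¹, giving k1, k2/k3 and k_i.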

Chain of Beta-lactamase (P05364 whole entry): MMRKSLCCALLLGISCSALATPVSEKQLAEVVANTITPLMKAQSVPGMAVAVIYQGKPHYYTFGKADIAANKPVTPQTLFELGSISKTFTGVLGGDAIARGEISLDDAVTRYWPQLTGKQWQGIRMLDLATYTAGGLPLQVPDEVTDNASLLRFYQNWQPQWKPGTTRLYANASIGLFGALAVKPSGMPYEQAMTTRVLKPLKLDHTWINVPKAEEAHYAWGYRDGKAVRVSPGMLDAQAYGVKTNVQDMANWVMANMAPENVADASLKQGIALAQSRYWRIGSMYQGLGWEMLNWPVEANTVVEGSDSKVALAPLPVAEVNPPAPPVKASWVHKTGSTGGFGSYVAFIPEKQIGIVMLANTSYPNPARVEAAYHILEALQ

Broadly, the kon is a measure of how fast the partners come together. For the compound `O=C(NOC(=O)Oc1ccccc1)OCc1ccccc1`, the kon amounted to 2000 M⁻¹ s⁻¹.
To `O=C(NOC(=O)Oc1ccccc1)OCCc1ccccc1` belongs 1400 M⁻¹ s⁻¹.
Turning to `O=C(O)CCCCOC(=O)NOC(=O)Oc1ccccc1`, the on-rate constant (kon) came to 8500 M⁻¹ s⁻¹.
To `N[C@H](CCCOC(=O)NOC(=O)Oc1ccccc1)C(=O)O` belongs 16000 M⁻¹ s⁻¹; to `CCCCOC(=O)NOC(=O)Oc1ccccc1`, 1100 M⁻¹ s⁻¹.
